# Measurements published in ChEMBL document CHEMBL1764975, “A new DNA gyrase inhibitor subclass of the cyclothialidine family based on a bicyclic dilactam-lactone scaffold. Synthesis and antibacterial properties” (J Med Chem, 2011).
# Assays:
# [1] = tested on: Escherichia coli; test: Inhibition of Escherichia coli DNA gyrase A2B2 complex after 30 mins by supercoiling assay
# [2] = tested on: Staphylococcus aureus; test: (§1) Antimicrobial activity against Staphylococcus aureus Smith after 18 hrs by agar dilution method; assay type: functional
# Outline: (§2)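 Agar dilution on Mueller-Hinton medium, inoculum 10⁴ CFU/spot; MIC is the minimum inhibitory concentration against the named strain.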
# [3] = tested on: Staphylococcus aureus; test: Antimicrobial activity against Staphylococcus aureus Smith infected in iv dosed septicaemia Swiss albino mouse model after 4 days; assay type: functional; conditions: 96 h
# Outline: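 Septicaemia model in mice infected with S. aureus Smith, compound given iv. In experiments with 0-1 survivors among 5-10 control mice, ED₅₀ (mg/kg) taken as lowest dose giving 3-5 survivors out of 5 infected mice.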
# [4] = tested on: Escherichia coli; test: Antimicrobial activity against Escherichia coli 25922 after 18 hrs by agar dilution method; assay type: functional; conditions: Escherichia coli, 25922, 18 h; outline: as §2
# [5] = tested on: Stenotrophomonas maltophilia; test: Antimicrobial activity against Xanthomonas maltophilia IAC 739 after 18 hrs by agar dilution method; assay type: functional; conditions: IAC 739, 18 h; outline: as §2
# [6] = tested on: Staphylococcus aureus; test: Antimicrobial activity against Staphylococcus aureus ATCC 25923 after 18 hrs by agar dilution method; assay type: functional; conditions: ATCC 25923, 18 h; outline: as §2
# [7] = tested on: Staphylococcus aureus; test: as §1; assay type: functional; outline: as §2; remark: listed apart in the source
# [8] = tested on: Staphylococcus epidermidis; test: Antimicrobial activity against Staphylococcus epidermidis 16/2 after 18 hrs by agar dilution method; assay type: functional; conditions: 16/2, 18 h; outline: as §2
# [9] = tested on: Enterococcus faecalis; test: Antimicrobial activity against Enterococcus faecalis 6 after 18 hrs by agar dilution method; conditions: Enterococcus faecalis, 6, 18 h
# [10] = tested on: Streptococcus pyogenes; test: Antimicrobial activity against Streptococcus pyogenes b15 after 18 hrs by agar dilution method; assay type: functional; conditions: b15, 18 h; outline: as §2
# [11] = Octanol-water partition coefficient, log D of the compound at pH 7.4 by shake-flask method; assay type: physicochemical
# Outline: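 Octanol/water partition measured by shake-flask at pH 7.4.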
# [12] = tested on: Staphylococcus aureus; test: Plasma shift, ratio of MIC for Staphylococcus aureus Smith in presence of mouse plasma to MIC for Staphylococcus aureus Smith in absence of mouse plasma; assay type: functional
# Outline: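 Agar dilution MICs against S. aureus Smith were run on BHI agar mixed 1:1 with mouse plasma and on plain BHI agar. The plasma shift is the MIC with plasma divided by the MIC on BHI agar alone.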
# [13] = tested on: Staphylococcus aureus; test: Antimicrobial activity against multidrug-resistant Staphylococcus aureus after 18 hrs by agar dilution method; assay type: functional
# Outline: (§3)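 Agar dilution on Mueller-Hinton agar, inoculum 10⁴ CFU/spot, against panels of multiresistant clinical strains (S. aureus 11, E. faecalis 16, E. faecium 23). MIC_50/90 in μg/mL taken as the minimum concentration inhibiting at least 50% or 90% of the strains tested.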
# [14] = tested on: Enterococcus faecalis; test: Antimicrobial activity against multidrug-resistant Enterococcus faecalis after 18 hrs by agar dilution method; assay type: functional; outline: as §3
# [15] = tested on: Enterococcus faecium; test: Antimicrobial activity against multidrug-resistant Enterococcus faecium after 18 hrs by agar dilution method; assay type: functional; outline: as §3
# [16] = tested on: Streptococcus pneumoniae; test: Antimicrobial activity against multidrug-resistant Streptococcus pneumoniae after 18 hrs by agar dilution method; assay type: functional
# Outline: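 Agar dilution on IsoSensitest agar supplemented with sheep blood (5% v/v), inoculum 10⁴ CFU/spot, against 21 multiresistant S. pneumoniae strains. MIC_50/90 in μg/mL taken as the minimum concentration inhibiting at least 50% or 90% of the strains.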
# [17] = tested on: Haemophilus influenzae; test: Antimicrobial activity against multidrug-resistant Haemophilus influenzae after 18 hrs by agar dilution method; assay type: functional
# Outline: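 Agar dilution on Haemophilus test medium, inoculum 10⁵ CFU/spot, against 21 multiresistant H. influenzae strains. MIC_50/90 in μg/mL taken as the minimum concentration inhibiting at least 50% or 90% of the strains.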
# [18] = tested on: Moraxella catarrhalis; test: Antimicrobial activity against multidrug-resistant Moraxella catarrhalis after 18 hrs by agar dilution method; assay type: functional
# Outline: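 Agar dilution on Mueller-Hinton agar supplemented with sheep blood (5% v/v), inoculum 10⁵ CFU/spot, against 20 multiresistant M. catarrhalis strains. MIC_50/90 in μg/mL taken as the minimum concentration inhibiting at least 50% or 90% of the strains.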
Structure (SMILES),MNEC [1],MIC [2],MIC [4],MIC [5],MIC [6],MIC [7],MIC [8],MIC [9],MIC [10],logD [11],ED50 [3],Ratio [12],MIC50 [16],MIC90 [16],MIC50 [17],MIC90 [17],MIC50 [18],MIC90 [18],also measured
COc1cc(O)c2c(c1C)C(=O)O[C@H](CO)CCC/C(S)=N/[C@H](c1nc(C)no1)CSC2,0.005 µg/mL,0.5 µg/mL,,,,,,,,,12.5 mg/kg,,2 µg/mL,4 µg/mL,8 µg/mL,8 µg/mL,2 µg/mL,2 µg/mL,MIC50 [13]: 1 µg/mL; MIC90 [13]: 1 µg/mL; MIC50 [14]: 1 µg/mL; MIC90 [14]: 1 µg/mL; MIC50 [15]: 1 µg/mL; MIC90 [15]: 2 µg/mL
COc1cc(O)c2c(c1Br)C(=O)OCC(=O)NCC(=O)N[C@H](c1nc(C)no1)CSC2,0.02 µg/mL,1 µg/mL,> 64 µg/mL,> 64 µg/mL,4 µg/mL,1 µg/mL,< 0.12 µg/mL,0.5 µg/mL,< 0.12 µg/mL,1.4,3 mg/kg,2,0.5 µg/mL,2 µg/mL,1 µg/mL,4 µg/mL,1 µg/mL,2 µg/mL,MIC50 [13]: 4 µg/mL; MIC90 [13]: 4 µg/mL; MIC50 [14]: 0.25 µg/mL; MIC90 [14]: 0.5 µg/mL; MIC50 [15]: 0.5 µg/mL; MIC90 [15]: 0.5 µg/mL
CC1(C)S[C@@H]2[C@H](NC(=O)Cc3ccccc3)C(=O)N2[C@H]1C(=O)O [PENICILLIN G],,,,,,,,,,,,,2 µg/mL,8 µg/mL,32 µg/mL,> 32 µg/mL,8 µg/mL,32 µg/mL,

# More lines, main results first:
MNEC [1],MIC [2],MIC [4],MIC [5],MIC [6],MIC [7],MIC [8],MIC [9],MIC [10],logD [11],Structure (SMILES),ED50 [3],Ratio [12],MIC50 [16],MIC90 [16],MIC50 [17],MIC90 [17],MIC50 [18],MIC90 [18],also measured
0.005 µg/mL,0.12 µg/mL,> 64 µg/mL,1 µg/mL,< 0.12 µg/mL,< 0.12 µg/mL,< 0.12 µg/mL,0.12 µg/mL,0.12 µg/mL,3.23,COc1cc(O)c2c(c1Br)C(=O)OCCCCC(=S)N[C@H](c1nc(C)no1)CSC2,> 25 mg/kg,8,,,,,,,
0.002 µg/mL,0.25 µg/mL,64 µg/mL,4 µg/mL,0.5 µg/mL,0.25 µg/mL,< 0.12 µg/mL,0.5 µg/mL,0.5 µg/mL,1.85,COc1cc(O)c2c(c1C)C(=O)OCCCCC(=S)N[C@H](c1nc(CN)no1)CSC2.Cl,8.5 mg/kg,4,,,,,,,
0.01 µg/mL,0.25 µg/mL,> 64 µg/mL,4 µg/mL,0.5 µg/mL,0.25 µg/mL,0.12 µg/mL,0.5 µg/mL,1 µg/mL,1.99,COc1cc(O)c2c(c1C)C(=O)OCCCCC(=O)N[C@H](c1nc(C)no1)CSC2,> 25 mg/kg,2,,,,,,,
0.01 µg/mL,8 µg/mL,> 64 µg/mL,> 64 µg/mL,32 µg/mL,8 µg/mL,1 µg/mL,8 µg/mL,2 µg/mL,1.05,COc1cc(O)c2c(c1C)C(=O)OCC(=O)NCC(=O)N[C@H](c1nc(C)no1)CSC2,> 25 mg/kg,,,,,,,,
